Source: article PMC7564034 (Acta Pharmaceutica Sinica. B, 2019)
Like-named read-outs stand apart in the source and are kept apart here.

Tests used:
HUVECs [1] = assay: Capillary-like tube formation assay; assay type: cell-based; conditions: Homo sapiens, HUVEC, read-out: Inhibition of tube formation ability of HUVECs
Summary of the method: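 Conditioned medium was taken as supernatant after 24 h exposure to test compound (2, 10, 50 μmol/L). HUVECs were seeded at 5 × 10^4 cells/well on Matrigel and treated with this medium for 5.5 h under normoxia or hypoxia (1% O2, 5% CO2). Tubes were stained with calcein for 0.5 h before imaging.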

LoVo = assay: Uptake of ginsenosides by LoVo in vitro; assay type: cell-based, human; conditions: compared to Rb1 and Rb2 (Fig. S5)
HUVEC = assay: Uptake of ginsenosides by HUVEC in vitro; assay type: cell-based, human; conditions: compared to Rb1 and Rb2 (Fig. S5)
[2] = assay type: in vivo, Balb/c nude mice harboring LoVo xenografts
VEGF = assay: ELISA of VEGF secretion in tumors; assay type: in vivo, Balb/c mice harboring LoVo xenografts; conditions: 15 days i.p., vs vehicle
Summary of the method: (§1)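 Mice received test compound i.p. for 15 days. Tumors were harvested 20 min after the final dose and homogenized in RIPA buffer. VEGF and FGF were quantified by ELISA kit and normalized to protein content measured by BCA assay. Compared with vehicle.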

[3] = Constituent ratio of ginsenosides in SMI, plasma, tumor and endothelial cells; assay type: in vivo, Balb/c nude mice harboring LoVo xenografts; conditions: 20 min after 15-day SMI treatment
Summary of the method: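 Tissues were sampled 20 min after the last dose of a 15-day i.p. course. Tumors were digested 1 h in DMEM with collagenase I (2 mg/mL) and DNase I (0.1 mg/mL), then strained through 40 μm mesh. CD31+ cells were enriched with PE anti-mouse CD31 and anti-PE magnetic particles, with purity checked by CD45/viability flow cytometry; n = 3. Each ratio = concentration of the constituent / summed eight ginsenosides.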

HUVECs [4] = assay: Wound healing migration assay; assay type: cell-based, human; conditions: 24 h
Summary of the method: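 Confluent HUVEC monolayers were scratched with sterile pipette tips and given fresh DMEM containing test compound. Cells were incubated under normoxia or hypoxia (1% O2, 5% CO2) and imaged at 0 and 24 h. Migration length = (scratch area 0 h − scratch area 24 h)/scratch length; n = 6.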

[5] = assay type: in vivo, Balb/c nude mice harboring LoVo xenografts; conditions: 20 min after 15-day SMI treatment
Summary of the method: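 Male 6-week Balb/c nude mice (18 ± 1 g) bearing LoVo xenografts were given SMI intraperitoneally for 15 days. Tumors collected 20 min after the final dose were minced and digested 1 h in DMEM with 2 mg/mL collagenase type I and 0.1 mg/mL DNase I. Cells were split into endothelial, hematopoietic and other fractions; purity was checked by flow cytometry (anti-mouse CD45, viability stain). n = 3, mean ± SEM.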

HUVECs [6] = assay: EDU staining; assay type: cell-based, human; conditions: Rd 2, 10, 50 μmol/L; 24 h; hypoxia
HUVECs [7] = assay: Cell viability assay; assay type: cell-based, human; conditions: Rd 1–50 μmol/L, SMI 5 μL/mL; 24 h; normoxia or hypoxia
Summary of the method: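 HUVECs were exposed to test compound for 24 h under normoxia or hypoxia (1% O2, 5% CO2). Viability was measured by MTT and expressed as a percentage of DMSO-treated cells under normoxia; n = 6.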

[8] = tested on: tumor vessels in LoVo xenografts; assay: CD31 staining of tumor slides, microvessels and vessel branches; assay type: in vivo, Balb/c nude mice; conditions: 15 days i.p.
Summary of the method: (§2)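 Tumors from mice given test compound i.p. for 15 days were fixed in 4% PFA and cut into 12 μm sections. Sections were stained overnight with anti-CD31 at 1:100; for pericyte coverage, anti-SMA at 1:100 was added. Cy5- or Cy2-conjugated secondary (1:200) was applied for 1 h at 37 °C. Confocal Z-stacks were reconstructed in 3D or as maximum intensity projections. Compared with vehicle.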

LoVo xenografts = assay: Xenograft tumor growth, SMI or Rd combined with 5FU, 20-day treatment; assay type: in vivo, Balb/c mice; conditions: SMI 10 mL/kg/day or Rd 5 mg/kg/day i.p., 20 days, without 5FU
Summary of the method: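 LoVo-xenograft mice with all tumors above 50 mm3 were dosed i.p. for 20 days: 10 mL/kg/day, 5 mg/kg/day, and/or 5FU 15 mg/kg every 3 days. Body weight and tumor axes were recorded daily; tumor volume = 1/2 × a × b². Tumors were resected after treatment. Weight change was read after 17 days; mean ± SEM.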

[9] = tested on: tumor vessels in LoVo xenografts; assay: CD31/α-SMA double staining, pericyte coverage around tumor vessels; assay type: in vivo, Balb/c nude mice; conditions: 15 days i.p.; SMI, Rd-H 5 mg/kg; vs vehicle
Summary of the method: as §2

FGF = assay: ELISA of FGF secretion in tumors; assay type: in vivo, Balb/c mice harboring LoVo xenografts; conditions: 15 days i.p.; SMI, Rd-H 5 mg/kg, Rb1, Rg1; vs vehicle
Summary of the method: as §1

[10] = assay type: in vivo, Balb/c nude mice harboring LoVo xenografts; conditions: for Cmax / Tmax: Balb/c nude, mouse, plasma
Summary of the method: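 Male LoVo-xenograft nude mice (6 weeks old) received 10 mL/kg i.p., either once or daily for 8 days. Blood (~0.1 mL) was drawn from the oculi chorioideae vein into heparin tubes between 5 min and 96 h after the last dose, 5 mice per time point. Plasma was spun at 8000 rpm for 5 min and extracted with methanol. AUC0–∞ and the multiple/single ratio were derived.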

[11] = 8-day vs single SMI 10 mL/kg/day i.p.
[12] = SMI i.p., single or multiple not given

## CC(C)=CCC[C@](C)(O[C@@H]1O[C@H](CO)[C@@H](O)[C@H](O)[C@H]1O)[C@H]1CC[C@]2(C)[C@@H]1[C@H](O)C[C@@H]1[C@@]3(C)CC[C@H](O[C@@H]4O[C@H](CO)[C@@H](O)[C@H](O)[C@H]4O[C@@H]4O[C@H](CO)[C@@H](O)[C@H](O)[C@H]4O)C(C)(C)[C@@H]3CC[C@]12C [Rd, ginsenoside Rd]
HUVECs [1]
  inhibition at 2 µM: 18%
  inhibition at 10 µM: 40%
  inhibition at 50 µM: 56%
LoVo
  Uptake by LoVo: superior uptake
HUVEC
  Uptake by HUVEC: superior uptake
[2]; [11]
  AUC0–∞ ratio Multiple/Single in tumors: 10.53
[2]; [12]
  AUC0–∞ of Rd in tumors, times higher than that of Rb1: 8.0 times
  AUC0–∞ of Rd in tumors, times higher than that of Rb2/Rb3: 7.3 times
  AUC0–∞ of Rd in tumors, times higher than that of Rc: 3.6 times
  AUC0–∞ of Rd in tumors, times higher than that of Ro: 266.6 times
VEGF; Rd-L 0.5 mg/kg
  Reduction of the secretion of VEGF in tumors: 32%
VEGF; SMI, Rd-H 5 mg/kg, Rb1, Rg1
  Reduction of the secretion of VEGF in tumors: 32%
[3]
  Constituent ratio in TECs: 40.3%
  Constituent ratio in plasma: 16.0%
  Constituent ratio in tumor tissues: 34.3%
HUVECs [4]; 50 μmol/L
  Suppression of hypoxia-induced HUVEC migration: 88%
HUVECs [4]; Rd 2, 10 and 50 μmol/L or SMI, hypoxia
  Effect on HUVECs migration: suppressed HUVECs migration concentration-dependently
[5]
  Concentration of ginsenosides, endothelial cells (TECs): most abundant distribution in TECs
HUVECs [6]
  Effect on cellular proliferation of HUVECs (EDU/HOECHST): no significant effect on cellular proliferation
HUVECs [7]
  Effect on cell viability of HUVECs: no effect on the cell viability
[8]; Rd-L 0.5 mg/kg
  Effect on microvessels, branches and pericyte coverage: very modest effects
[8]; SMI, Rd-H 5 mg/kg, vs vehicle
  Decrease of the number of CD31+ microvessels: 37%
  Decrease of vessel branches: 59%
LoVo xenografts
  Effect on tumor growth, given alone: no significant effect on tumor growth
[9]
  Increase of pericyte coverage around microvessels: 2.1 fold
FGF
  Suppression of the secretion of FGF in tumors: 68%
[10]; [11]
  AUC0–∞ ratio Multiple/Single in plasma: 5.28
[10]; intraperitoneal, 10 mL/kg
  Cmax: ~10 µM
[10]; ip, 10 mL/kg
  Cmax: 3200 ng/mL
  Tmax: 4 h
[10]; ip, 10 mL/kg/day
  Cmax: 10400 ng/mL
  Tmax: 2 h
[10]; after single or multiple SMI administration
  AUC0–∞ in plasma relative to those of Re, Rg1, Rg3 and Ro: more than 20 times
